Compound activity from PubChem BioAssay.
Rows were chosen to be rich in hits. Some 12% of all compounds tested hit in one or more screens of this group.
RAM network inh = blocks the yeast RAM network. S. cerevisiae dse1pr::URA3 reporter, 5-FOA growth OD615, 2 d; analog-sensitive cbk1-as2 kinase mutant strain. inhibition, % at 50 µM. 190,000 compounds, 1.8% hits. AID 868;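 active = inhibition above a set limit, 3 SD over mean compound inhibition, cut at about 8.4% in these data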;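 note: 0% = DMSO-only wells with no growth and 100% = 10 µM 1-NA-PP1 full growth; inhibition rescues growth on 5-FOA so higher OD means more RAM inhibition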
L major viab = Leishmania major promastigote growth inhibition; Leishmania major promastigotes, resazurin fluorescence viability; inhibition, % at 10 µM; 200,000 compounds, 9% hits; in the data active = inhibition above about 50%;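 note: promastigotes grown with compound for 44 hours at 28 °C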
WT yeast gro inh = growth inhibition of WT yeast, mitochondrial fusion screen. AID 1362. 190,000 compounds, 2.1% hits. mitochondrial fusion phenotypic screen, WT strain. inhibition, % at 10 µM; in the data active = inhibition above about 58%; tested in S. cerevisiae
ABCB1 inh = inhibitors of human ABCB1 transporter, ABCG2 counter-screen; CCRF-Adr cells, JC-1 efflux, flow cytometry; P08183; 190,000 compounds, 0.067% hits; inhibition, % at 6.6 µM; in the data active = inhibition above about 40%;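 note: 0% = vehicle and 100% = reference inhibitor; higher value means more JC-1 retained so stronger ABCB1 efflux block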
Target sequence (P08183 whole entry, looked up): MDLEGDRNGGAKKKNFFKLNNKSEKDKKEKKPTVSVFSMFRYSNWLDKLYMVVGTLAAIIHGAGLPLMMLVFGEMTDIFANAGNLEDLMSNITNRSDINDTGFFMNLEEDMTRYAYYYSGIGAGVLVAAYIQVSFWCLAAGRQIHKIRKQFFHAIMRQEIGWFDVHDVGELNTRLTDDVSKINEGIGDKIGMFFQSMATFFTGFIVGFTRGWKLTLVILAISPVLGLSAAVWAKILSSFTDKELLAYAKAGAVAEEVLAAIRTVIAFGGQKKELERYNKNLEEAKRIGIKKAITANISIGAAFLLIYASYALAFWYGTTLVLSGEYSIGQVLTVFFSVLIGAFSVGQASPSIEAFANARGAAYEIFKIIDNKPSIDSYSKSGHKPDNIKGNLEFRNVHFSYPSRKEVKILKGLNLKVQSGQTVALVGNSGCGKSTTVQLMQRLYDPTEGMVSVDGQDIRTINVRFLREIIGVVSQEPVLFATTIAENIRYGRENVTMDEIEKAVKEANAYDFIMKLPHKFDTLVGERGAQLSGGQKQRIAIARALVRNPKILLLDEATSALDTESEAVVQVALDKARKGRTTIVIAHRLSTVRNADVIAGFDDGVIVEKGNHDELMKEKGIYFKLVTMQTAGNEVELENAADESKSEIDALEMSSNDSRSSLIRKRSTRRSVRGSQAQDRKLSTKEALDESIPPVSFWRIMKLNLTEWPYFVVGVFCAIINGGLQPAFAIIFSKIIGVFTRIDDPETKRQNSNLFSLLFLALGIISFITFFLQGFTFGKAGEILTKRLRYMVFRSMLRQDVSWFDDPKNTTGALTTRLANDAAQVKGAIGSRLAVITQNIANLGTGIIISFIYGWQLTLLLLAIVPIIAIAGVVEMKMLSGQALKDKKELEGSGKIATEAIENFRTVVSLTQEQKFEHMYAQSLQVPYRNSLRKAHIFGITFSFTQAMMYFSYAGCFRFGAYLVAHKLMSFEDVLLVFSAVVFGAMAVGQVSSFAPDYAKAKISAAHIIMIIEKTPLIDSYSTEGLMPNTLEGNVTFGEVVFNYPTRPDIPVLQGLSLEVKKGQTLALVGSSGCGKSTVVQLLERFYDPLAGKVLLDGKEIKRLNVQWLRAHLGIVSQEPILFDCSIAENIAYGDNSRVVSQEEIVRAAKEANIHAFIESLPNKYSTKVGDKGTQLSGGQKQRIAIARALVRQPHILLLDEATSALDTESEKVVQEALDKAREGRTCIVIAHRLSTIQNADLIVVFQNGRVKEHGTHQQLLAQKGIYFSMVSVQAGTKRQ
ABCG2 inh = blocks JC-1 efflux by human ABCG2 transporter; Q9UNQ0; IgMXP3 cells, flow cytometry; inhibition, % at 6.6 µM; 190,000 compounds, 0.1% hits; AID 1325;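 active = inhibition above 80%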;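 note: 0% = DMSO and 100% = nicardipine control wells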
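Assay system – ABCG2 IgMXP3 and barcoded ABCB1 CCRF-Adr cell mix · Input – 3 million cells/mL in well · Reagent – JC-1 fluorescent substrate · Compound – single test compound dose, 6.6 µM final · Timing – 10 min exposure at 25 °C with rotation, no wash · Detection – flow cytometry of retained JC-1 fluorescence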
* marks the source's active call; other numbers are inactive results; x = no result given.

SMILES | RAM network inh | L major viab | WT yeast gro inh | ABCB1 inh | ABCG2 inh
c1ccc(-c2ccc(OCCCn3cncn3)cc2)cc1 | -1.2 | 96.2* | -9.5 | 0.6 | 12.6
CCCSc1nsc(SCCC)c1C#N | 1.1 | -3.3 | 17.4 | 1.1 | 40.7
COc1ccc([N+](=O)[O-])cc1NC(=O)Cn1ccc(C(F)(F)F)n1 | 3.8 | 8.2 | 12.6 | 1.4 | 9.8
O=C(Nc1ccccc1N1CCOCC1)c1ccc(Cl)nc1 | 0.6 | -4.7 | -17.1 | 0.6 | 1.7
O=C(CN(c1ccccc1)S(=O)(=O)c1ccccc1)NCCSCc1ccco1 | 1.3 | 68.2* | -19.0 | 1.9 | 4.2
Cc1cc(C)c(S(=O)(=O)c2ccccc2C)c(OCC(C)(C)C)n1 | 7.7 | 95.9* | 32.3 | 0.3 | 1.4
CC(=O)N1c2ccc3ccccc3c2C(C)CC12CCCCC2 (configuration not stated) | 10.2* | -1.5 | 87.3* | 0.4 | 1.2
CC(Oc1ccc(Cl)cc1Cl)C(=O)NNC(=O)C(=O)N1CCCCC1 (configuration not stated) | 0.3 | 60.4* | -31.9 | x | 2.2
CCOC(=O)N1CCN(CCC(=O)Nc2ccccc2OC)CC1 | 0.8 | -2.9 | 10.0 | 0.6 | 0.4
CCc1n[nH]c(=S)n1/N=C/c1ccc(NC(C)=O)cc1 | 0.2 | -4.7 | -11.9 | 0.4 | 15.6
Cc1cccc(C)c1N1C(=O)c2cccc([N+](=O)[O-])c2C1=O | -0.1 | 6.5 | -9.8 | 1.2 | 5.9
CC1CCCCN1c1nnc(NC(=O)c2cc(-c3ccc(Br)cc3)on2)s1 (configuration not stated) | 3.0 | 18.9 | 68.2* | 0.1 | -0.6
CCOc1ccc(-c2nc(-c3ccc(OC)cc3)no2)cc1OCC | 9.1* | 14.5 | 10.0 | 0.3 | 8.0
CCOC(=O)C1=C(c2ccccc2)Nc2ncnn2C1c1ccc(OC)c(OC)c1OC (configuration not stated) | 0.5 | 86.2* | -12.9 | 1.9 | -2.4
CCOC(=O)c1cnc2ccc(OCC)cc2c1NCc1ccccc1OC | 3.7 | 97.2* | 41.7 | 13.4 | 37.0
COc1ccc(S(=O)(=O)N2CCOCC2)cc1NC(=O)COC(=O)c1ccc(C)s1 | 5.3 | -1.4 | 15.0 | -0.1 | 0.9
O=C(CCN1C(=O)/C(=C/c2cccs2)SC1=S)NC1=NCCS1 | 4.6 | -8.3 | 72.4* | -1.3 | 20.8
CCc1c(C)sc(NC(=S)N2CC(C)OC(C)C2)c1C(=O)OC (configuration not stated) | 10.6* | 4.2 | 64.5* | 4.7 | 15.6
CS(=O)(=O)CCC(C(=O)OCC(=O)c1ccc(Cl)cc1)N1C(=O)c2ccccc2C1=O (configuration not stated) | 0.0 | -5.4 | -4.5 | 1.0 | 14.6
Cc1cc(C(=O)CN2C(=O)NC(c3ccccc3)(c3ccccc3)C2=O)c(C)n1Cc1ccco1 | 4.2 | 52.2* | 3.6 | 0.6 | 1.7
Cc1csc(NC(=O)c2cc(-c3ccccc3)nc3ccccc23)n1 | 2.3 | 22.0 | 61.9* | 5.4 | 14.6
COc1ccc(NC(=S)Nc2cc(-c3ccccc3)[nH]n2)cc1Cl | 2.5 | -3.7 | 65.7* | -0.7 | -3.3
CC(C(=O)NCC1CCCCC1)N1CCc2ccccc2C1 (configuration not stated) | 2.3 | 1.2 | -4.8 | -0.3 | 0.0
CC(=O)c1cc(C#N)c(SCc2ccccc2C#N)nc1C | 4.4 | -4.1 | 15.9 | 0.9 | 2.5
COc1cc(SC)ccc1C(=O)NCCOc1ccc(C)c(C)c1 | 1.8 | 4.8 | 63.8* | 0.7 | 8.3
SMILES | RAM network inh | L major viab | WT yeast gro inh | ABCB1 inh | ABCG2 inh
N#Cc1c(SCC(=O)O)nc(-c2ccccc2)c2c1CCCC2 | 1.3 | -10.4 | -20.4 | -1.2 | 31.9
CCNC(=S)N=Nc1c(O)n(Cc2ccc(Cl)cc2)c2ccccc12 | 5.2 | 8.7 | -36.6 | 0.7 | 10.2
O=C(c1ccco1)N1N=C(c2cccs2)CC1c1ccc(F)cc1 (configuration not stated) | 0.9 | 12.2 | 3.5 | 0.7 | 3.3
Oc1ccc2ccccc2c1/C=N/Nc1nnc(-c2ncc[nH]2)c2ccccc12 | 1.3 | 100.4* | 40.7 | 0.2 | -0.1
O=C(C1=C[C@H](c2ccc3c(c2)OCO3)C[C@H](OCc2ccc(CO)cc2)O1)N1CCOCC1 | 10.4* | -0.6 | 7.3 | 2.2 | 5.9
O=[N+]([O-])c1ccc(Nc2nc(N/N=C/c3cccc(F)c3)nc(N3CCCC3)n2)cc1 | 3.6 | 36.5 | 26.1 | 0.1 | 0.6
Cc1ccc(C)c(NC(=O)c2ccccc2NC(=O)C2CCCO2)c1 (configuration not stated) | 1.9 | 13.1 | 5.5 | -0.3 | 1.5
COc1ccc(N2C(=O)c3ccccc3NC2c2cccnc2)cc1 (configuration not stated) | 1.9 | 58.8* | -2.0 | -1.4 | 22.9
COc1ccc(/C=C2\SC(N3CCc4ccccc4C3)=NC2=O)cc1 | 8.0 | -0.4 | 62.3* | 1.6 | 34.9
Cc1ccc(NC(=S)N(CCN2CCOCC2)Cc2ccccc2F)cc1Cl | 2.2 | 2.6 | 23.6 | 1.5 | 6.7
CC(C)=CCC/C(C)=C/CCC(C)NCCN1CCNCC1 (configuration not stated) | -0.4 | 100.5* | 31.9 | 0.5 | 8.3
COc1cccc(CC2(CO)CCCN(Cc3c(C)cc(C)cc3-n3cccn3)C2)c1 (configuration not stated) | -1.0 | 33.7 | 15.1 | 4.7 | 9.7
O=C(CCSCCc1ccccn1)Nc1c(F)c(F)c(F)c(F)c1F | 2.4 | 38.7 | -4.9 | -0.1 | -0.7
C=CCn1c(=N)n(CC(=O)O)c2ccccc21 | 0.6 | 3.7 | -0.2 | -1.9 | -1.4
Nc1cccc(CCc2nc3cc4ccccc4cc3[nH]2)c1 | 4.5 | 97.1* | -4.4 | x | 2.6
OCCNc1nc(N2CCN(Cc3ccccc3)CC2)nc2ccccc12 | 0.4 | 2.5 | 10.6 | 0.3 | 2.2
Cc1ccc(S(=O)(=O)CC(=O)Nc2nc(-c3ccccc3)cs2)cc1 | 2.2 | 10.2 | 60.6* | -0.1 | -1.0
O=C(Cn1[nH]c(=O)c2ccccc2c1=O)N1CC=C(c2ccccc2)CC1 | 2.8 | 3.6 | -6.5 | 0.1 | 1.5
CCOC(=O)C1=CN(Cc2ccc(OC)cc2)C=C(C(=O)OCC)C1c1cccs1 | 10.2* | 100.1* | 31.9 | 1.7 | 2.5
Cc1cc(SCC(=O)c2cc3ccccc3o2)nc2ccccc12 | 11.0* | -3.7 | -7.9 | -0.2 | 0.2
CC(C(=O)NCC1CCCCC1)N1CCN(S(=O)(=O)/C=C/c2ccccc2)CC1 (configuration not stated) | -0.4 | 99.3* | 8.6 | 2.4 | -1.2
COc1ccc(OC)c(NC(=O)C2CCN(Cc3cnn(-c4ccccc4)c3-n3cccc3)CC2)c1 | 2.7 | 10.6 | 6.8 | 0.0 | -0.2
COc1ccccc1CNc1ccc([N+](=O)[O-])cc1C | 0.4 | 19.4 | -8.4 | 0.3 | 5.8
Cn1c(=O)n(C)c2cc(NC(=O)CCl)ccc21 | -0.4 | 27.3 | -14.6 | 0.8 | 4.5
